Measured values reported in ChEMBL document CHEMBL1123382, “Potential tumor- or organ-imaging agents. 27. Polyiodinated 1,3-disubstituted and 1,2,3-trisubstituted triacylglycerols” (J Med Chem, 1986).
Values joined by “and” are separate entries in the source; they are usually repeats but may differ in a detail not shown here. Equal entries are not always repeated.

Assays:
[1] = system: Rattus norvegicus; assay: Compound (125I labeled) was evaluated for the total radioactivity in high-density lipoprotein 5 min after intravenous administration.; type: functional
How it was run: (§1)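 Rat plasma taken 5 or 30 min after iv dosing of 125I-labeled compound (saline/Tween-20) and run on polyacrylamide gel electrophoresis. Gels sectioned and each section gamma-counted. Radioactivity in each band (stacking gel, lipoproteins, albumin, below-albumin) is given as % of total radioactivity applied to the gel.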

[2] = system: Rattus norvegicus; assay: Evaluated for the total radioactivity in below albumin at 30 min after intravenous administration.; type: functional; how it was run: as §1
[3] = system: Rattus norvegicus; assay: Compound (125I labeled) was evaluated for the total radioactivity in albumin 5 min after intravenous administration.; type: functional; parameters: concentration or dose not given beside the values; how it was run: as §1
[4] = system: Rattus norvegicus; assay: Compound was evaluated for the lipid soluble radioactivity extracted from rat liver at 24 hr after intravenous administration.; type: functional
How it was run: (§2)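 Liver and plasma taken 0.5 or 24 h after iv dosing of 125I-labeled compound in rats (n = 3-5). Extracted by a modified Folch procedure; value is % lipid (CHCl3/MeOH)-extractable radioactivity ± SEM. Extracts run on TLC in hexane/ethyl acetate 5:2 against unlabeled standard, then 1-cm strips counted to give % parent compound.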

[5] = system: Rattus norvegicus; assay: Biodistribution in Rat heart after 5 minutes of iv administration; type: ADME, organism-based; settings: in vivo
How it was run: (§3)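 125I-labeled compound solubilized in normal saline with Tween-20 and given iv to rats, about 5-30 μCi (9-83 μg) per animal. Three to five rats per time point. Rats killed by exsanguination under ether anesthesia at 5 min, 30 min or 24 h. Organs minced, blotted free of blood and counted for radioiodine. Lines with "per g" are % administered dose per gram ± SEM.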

[6] = system: Rattus norvegicus; assay: (§4) Biodistribution in Rat liver after 30 minutes of iv administration; type: ADME, organism-based; settings: in vivo, 0.5 h; how it was run: as §3
[7] = system: Rattus norvegicus; assay: Biodistribution in Rat liver after 24 hours of iv administration; type: ADME, organism-based; settings: in vivo; how it was run: as §3
[8] = system: Rattus norvegicus; assay: Compound was evaluated for the lipid soluble radioactivity extracted from rat plasma at 24 hr after intravenous administration.; type: functional; how it was run: as §2
[9] = system: Rattus norvegicus; assay: Biodistribution in Rat heart after 24 hours of iv administration; type: ADME, organism-based; settings: in vivo; how it was run: as §3
[10] = system: Rattus norvegicus; assay: Compound (125I labeled) was evaluated for the total radioactivity in low-density lipoprotein, at 30 min after intravenous administration.; type: functional; how it was run: as §1
[11] = system: Rattus norvegicus; assay: Biodistribution in Rat lung after 5 minutes of iv administration; type: ADME, organism-based; settings: in vivo; how it was run: as §3
[12] = system: Rattus norvegicus; assay: Compound was evaluated for the lipid soluble radioactivity extracted from rat plasma at 0.5 hr after intravenous administration.; type: functional; how it was run: as §2
[13] = system: Rattus norvegicus; assay: Compound (125I labeled) was evaluated for the total radioactivity in stacking gel at 30 min after intravenous administration.; type: functional; how it was run: as §1
[14] = system: Rattus norvegicus; assay: Biodistribution in Rat lung after 30 minutes of iv administration; type: ADME, organism-based; settings: in vivo, 0.5 h; how it was run: as §3
[15] = system: Rattus norvegicus; assay: Biodistribution in Rat liver after 5 minutes of iv administration; type: ADME, organism-based; settings: in vivo; how it was run: as §3
[16] = system: Rattus norvegicus; assay: Compound (125I labeled) was evaluated for the total radioactivity in albumin at 30 min after intravenous administration.; type: functional; parameters: concentration or dose not given beside the values; how it was run: as §1
[17] = system: Rattus norvegicus; assay: Liver radioactivity after iv administration of compound (5 min) in rats; type: functional, organism-based
How it was run: (§5)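 Rats (3-5 per time point) dosed iv with about 5-30 μCi (9-83 μg) of 125I-labeled compound in saline containing Tween-20. Killed by exsanguination under ether at 5 min, 30 min or 24 h. Liver removed, minced, blotted and counted. Values are % administered dose per organ, based on each animal's actual liver weight, ± SEM.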

[18] = system: Rattus norvegicus; assay: Biodistribution in Rat lung after 24 hours of iv administration; type: ADME, organism-based; settings: in vivo; how it was run: as §3
[19] = system: Rattus norvegicus; assay: Compound (125I labeled) was evaluated for the total radioactivity in high-density lipoprotein, at 30 min after intravenous administration.; type: functional; how it was run: as §1
[20] = system: Rattus norvegicus; assay: Liver radioactivity after iv administration of compound (30 min) in rats; type: functional, organism-based; how it was run: as §5
[21] = system: Rattus norvegicus; assay: Liver radioactivity after iv administration of compound (24 h) in rats; type: functional, organism-based; how it was run: as §5
[22] = system: Rattus norvegicus; assay: Biodistribution in Rat blood after 24 hours of iv administration; type: ADME, organism-based; settings: in vivo; how it was run: as §3
[23] = system: Rattus norvegicus; assay: Compound (125I labeled) was evaluated for the total radioactivity in low-density lipoprotein 5 min after intravenous administration.; type: functional; parameters: concentration or dose not given beside the values; how it was run: as §1
[24] = system: Rattus norvegicus; assay: Compound was evaluated for the lipid soluble radioactivity extracted from rat liver at 0.5 hr after intravenous administration.; type: functional; how it was run: as §2
[25] = system: Rattus norvegicus; assay: as §4; type: ADME, organism-based; settings: in vivo, 0.5 h; how it was run: as §3; remark: listed apart in the source
[26] = system: Rattus norvegicus; assay: Compound (125I labeled)was evaluated for the total radioactivity in stacking gel 5 min after intravenous administration.; type: functional; how it was run: as §1
[27] = system: Rattus norvegicus; assay: Biodistribution in Rat blood after 30 minutes of iv administration; type: ADME, organism-based; settings: in vivo, 0.5 h; how it was run: as §3
[28] = system: Rattus norvegicus; assay: Biodistribution in Rat blood after 5 minutes of iv administration; type: ADME, organism-based; settings: in vivo; how it was run: as §3
[29] = system: Rattus norvegicus; assay: Biodistribution in Rat heart after 30 minutes of iv administration; type: ADME, organism-based; settings: in vivo, 0.5 h; how it was run: as §3
[30] = system: Rattus norvegicus; assay: Compound (125I labeled)was evaluated for the total radioactivity in low-density lipoprotein 5 min after intravenous administration.; type: functional; how it was run: as §1
[31] = system: Rattus norvegicus; assay: Compound (125I labeled) was evaluated for the total radioactivity in stacking gel 5 min after intravenous administration.; type: functional; how it was run: as §1
[32] = system: Rattus norvegicus; assay: Biodistribution in Rat heart after 24 hours of iv administration; per g of tissue; type: ADME, organism-based; settings: in vivo; how it was run: as §3
[33] = system: Rattus norvegicus; assay: Biodistribution in Rat lung after 24 hours of iv administration; per g of tissue; type: ADME, organism-based; settings: in vivo; how it was run: as §3
[34] = system: Rattus norvegicus; assay: Biodistribution in Rat liver after 5 minutes of iv administration; per g of tissue; type: ADME, organism-based; settings: in vivo; how it was run: as §3
[35] = system: Rattus norvegicus; assay: Biodistribution in Rat blood after 5 minutes of iv administration; per g of tissue; type: ADME, organism-based; settings: in vivo; how it was run: as §3
[36] = system: Rattus norvegicus; assay: Biodistribution in Rat lung after 5 minutes of iv administration; per g of tissue; type: ADME, organism-based; settings: in vivo; how it was run: as §3
[37] = system: Rattus norvegicus; assay: (§6) Biodistribution in Rat liver after 30 minutes of iv administration; per g of tissue; type: ADME, organism-based; settings: in vivo, 0.5 h; how it was run: as §3
[38] = system: Rattus norvegicus; assay: Biodistribution in Rat heart after 5 minutes of iv administration; per g of tissue; type: ADME, organism-based; settings: in vivo; how it was run: as §3
[39] = system: Rattus norvegicus; assay: Biodistribution in Rat blood after 30 minutes of iv administration; per g of tissue; type: ADME, organism-based; settings: in vivo, 0.5 h; how it was run: as §3
[40] = system: Rattus norvegicus; assay: Biodistribution in Rat liver after 24 hours of iv administration; per g of tissue; type: ADME, organism-based; settings: in vivo; how it was run: as §3
[41] = system: Rattus norvegicus; assay: as §6; type: ADME, organism-based; settings: in vivo, 0.5 h; how it was run: as §3; remark: listed apart in the source
[42] = system: Rattus norvegicus; assay: Biodistribution in Rat lung after 30 minutes of iv administration; per g of tissue; type: ADME, organism-based; settings: in vivo, 0.5 h; how it was run: as §3
[43] = system: Rattus norvegicus; assay: Biodistribution in Rat blood after 24 hours of iv administration; per g of tissue; type: ADME, organism-based; settings: in vivo; how it was run: as §3
[44] = system: Rattus norvegicus; assay: Biodistribution in Rat heart after 30 minutes of iv administration; per g of tissue; type: ADME, organism-based; settings: in vivo, 0.5 h; how it was run: as §3

SMILES	Total radioactivity [1]	Total radioactivity [2]	Total radioactivity [3]	Extracted [4]	Parent compound [4]	Extracted [8]	Parent compound [8]	Total radioactivity [10]	Extracted [12]	Parent compound [12]	Total radioactivity [13]	Total radioactivity [16]	Radioactivity [17]	Total radioactivity [19]	Radioactivity [20]	Radioactivity [21]	Total radioactivity [23]	Extracted [24]	Parent compound [24]	Total radioactivity [31]	also measured
CCC(Cc1c(I)cc(I)c(N)c1I)C(=O)OCC(COC(=O)C(CC)Cc1c(I)cc(I)c(N)c1I)OC(=O)C(CC)Cc1c(I)cc(I)c(N)c1I (centres undefined)	48.2%	0.3% and 1.9%	2.9%	91.7%	92.3%	83.4%	75.1%	27%	90.5%	89.1%	9.9%	5.3%	22.4	55.8%	26	66.8	33.4%	89%	92.9%		Biodistribution [5]: 0.97%; Biodistribution [6]: 2.79%; Biodistribution [7]: 0.18% and 9.19%; Biodistribution [9]: 0.1%; Biodistribution [11]: 1.49%; Biodistribution [14]: 0.67%; Biodistribution [15]: 0.87% and 3.57%; Biodistribution [18]: 0.58%; Biodistribution [22]: 0.14%; Biodistribution [25]: 2.79%; Total radioactivity [26]: 15.2%; Biodistribution [27]: 3.31%; Biodistribution [28]: 6.95%; Biodistribution [29]: 0.39%
CCCCCCCCCCCCCCCC(=O)OC(COC(=O)Cc1c(I)cc(I)c(N)c1I)COC(=O)Cc1c(I)cc(I)c(N)c1I	34.7%	3.2% and 2.4%	4.5%	80.1%	68.8%	67%	60.8%	35.1%	82.7%	82.8%	16.6%	3.9%	38.8	42%	57.2	10.3		90.5%	89.5%	18.7%	Total radioactivity [30]: 39%; Biodistribution [32]: 0.05%; Biodistribution [33]: 0.13%; Biodistribution [34]: 0.54% and 5.53%; Biodistribution [35]: 4.75%; Biodistribution [36]: 1.13%; Biodistribution [37]: 7.62%; Biodistribution [38]: 0.64%; Biodistribution [39]: 2.62%; Biodistribution [40]: 0.11% and 1.39%; Biodistribution [41]: 7.62%; Biodistribution [42]: 0.73%; Biodistribution [43]: 0.12%; Biodistribution [44]: 0.32%
CCCCCCCCCCCCCCCC(=O)OC(COC(=O)C(CC)Cc1c(I)cc(I)c(N)c1I)COC(=O)C(CC)Cc1c(I)cc(I)c(N)c1I (centres undefined)	55.1%	0.1% and 0.3%	3.2%	93.9%	91.7%	82.1%	77.4%	29.7%	86%	82.6%	6.8%	3.4%	18.4	59.7%	30.2	52.1	35.4%	88.4%	86%	6.2%	Biodistribution [32]: 0.21%; Biodistribution [33]: 0.33%; Biodistribution [34]: 0.84% and 2.9%; Biodistribution [35]: 7.44%; Biodistribution [36]: 1.49%; Biodistribution [37]: 4.54%; Biodistribution [38]: 0.87%; Biodistribution [39]: 5.17%; Biodistribution [40]: 0.26% and 0.33%; Biodistribution [41]: 4.54%; Biodistribution [42]: 1.1%; Biodistribution [43]: 0.54%; Biodistribution [44]: 0.66%
